The text below walks through data of ChEMBL document CHEMBL1128219, “In vitro antimalarial activity of chalcones and their derivatives” (J Med Chem, 1995).

SMILES strings stand for the structures.

One data set has as its system Plasmodium falciparum. Kind of data set: In vitro antimalarial activity against chloroquine-sensitive Plasmodium falciparum CDC/Sierra Leone I D6; Not active. The data set is classed as functional, organism-based. Summed up: (§1)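 Compound DMSO solution diluted 400-fold in RPMI 1640 containing 25 mM Hepes, 32 mM NaHCO3 and 10% human plasma, then 2-fold serial dilutions over 11 concentrations. Parasites exposed 48 h at 37 °C under 5% O2/5% CO2/90% N2, then [3H]hypoxanthine added for a further 18 h. DNA harvested onto glass filters and counted by scintillation. IC50 from logistic dose-response fit.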
One may read the IC50 as the concentration needed to halve the response being measured. Read a high IC50 as a need for much substance. As for `COc1ccc(C(=O)CCc2ccc(Cl)cc2Cl)c(OC)c1`, the IC50 result is on record as “Not Active”.

Tested on in the next data set: not listed separately
Kind of data set: Ratio of IC50 of W2 strain to D6 strain. The data set is classed as functional. Summed up: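 Resistance index is IC50 against chloroquine-resistant P. falciparum W2 (CDC/Indochina III) divided by IC50 against chloroquine-sensitive D6 (CDC/Sierra Leone I). Compounds dissolved in DMSO, diluted 400-fold into RPMI 1640 with 25 mM Hepes, 32 mM NaHCO3 and 10% human plasma, then 2-fold serially over 11 concentrations. Parasites were exposed for 48 h at 37 °C (5% O2, 5% CO2, 90% N2), then given [3H]hypoxanthine for 18 h. IC50 came from logistic fits.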
For `COc1ccc(/C=C/C(=O)c2ccc(F)cc2F)c(OC)c1`, the Resistance index was found to be 0.6.
Same read-out and setting: to `COc1cccc(OC)c1C(=O)/C=C\c1ccc(Cl)cc1` belongs 0.6; to `O=C(/C=C\c1ccnc2ccccc12)c1ccc(Cl)c(Cl)c1`, 0.5.
For the molecule `O=C(/C=C/c1cc2ccccc2nc1Cl)c1cccnc1`, the Resistance index came to 0.3.
Still for that read-out and setting: the same measure for `COc1ccc(OC)c(C(=O)/C=C\c2ccc(Cl)cc2Cl)c1`: 0.8; for `COc1ccc(C(=O)/C=C/c2cc3ccccc3nc2Cl)cc1OC`: 0.7.
Still for that read-out and setting: the same measure for `COc1ccc(/C=C/C(=O)c2ccc(Cl)cc2Cl)c(OC)c1`: 1.1; for `O=C(/C=C\c1ccnc2ccccc12)c1cc(Cl)ccc1Cl`: 1.2; for `COc1ccc(C(=O)/C=C\c2ccc(Cl)cc2Cl)c(OC)c1OC`: 0.8.
Consider `COc1ccc(C(=O)/C=C/c2cccc(Cl)c2Cl)c(OC)c1`, for which the Resistance index was 1.1.
For `O=C(/C=C/c1ccc(Cl)cc1Cl)c1ccc(-n2ccnc2)cc1`, the Resistance index came to 1.3.
The same measure, in the same setting: to `COc1ccc(C(=O)/C(C)=C/c2ccc(Cl)cc2Cl)c(OC)c1` belongs 0.4.
With `COc1ccc(C(=O)/C=C/c2ccc(F)cc2F)c(OC)c1`, the Resistance index was 1.
Turning to `O=C(/C=C/c1cc2ccccc2nc1Cl)c1ccc(F)cc1F`, the Resistance index came out at 1.
Turning to `COc1ccc(C(=O)/C=C/c2cccc(Cl)c2Cl)cc1OC`, the Resistance index came out at 0.6.
`COc1ccc(OC)c(C(=O)/C=C/c2cccc(Cl)c2Cl)c1`: the Resistance index amounted to 0.8.
On to `COc1ccc(C(=O)/C=C/c2ccc(C(F)(F)F)cc2)c(OC)c1`, for which the Resistance index stood at 1.1.
Consider `COc1ccc(C(=O)/C=C/c2ccc(F)c(F)c2)c(OC)c1`, for which the Resistance index worked out at 1.
As to `COc1ccc(C(=O)/C=C/c2ccc(Cl)cc2Cl)c(OC)c1`, the Resistance index was 1.2.
Same read-out and setting: to `COc1ccc(C(=O)/C=C/c2cc3ccccc3nc2Cl)c(OC)c1` belongs 0.8.

A further data set deals with Plasmodium falciparum. Kind of data set: In vitro antimalarial activity against chloroquine-resistant Plasmodium falciparum CDC/Indochina III W2; Not active. The data set is classed as functional, organism-based. The procedure, abridged:
as §1
With `COc1ccc(C(=O)CCc2ccc(F)c(F)c2)c(OC)c1`, the IC50 result was “Not Active”.
Still for that read-out and setting: the same measure for `COc1ccc(/C=C(\C)C(=O)c2ccc(Cl)cc2Cl)c(OC)c1`: “Not Active”.
On the same count and under the same terms, to `COc1ccc(C(=O)CCc2ccc(Cl)cc2Cl)c(OC)c1` belongs “Not Active”.

Another data set relates to Plasmodium falciparum. Kind of data set: In vitro antimalarial activity against chloroquine-sensitive Plasmodium falciparum D6 (CDC/Sierra Leone I); Not active. The data set is classed as functional, organism-based. Summed up:
as §1
For the molecule `COc1ccc(C(=O)CCc2ccc(F)c(F)c2)c(OC)c1`, the half-maximal inhibitory concentration (IC50) entry was “Not Active”.
With `COc1ccc(/C=C(\C)C(=O)c2ccc(Cl)cc2Cl)c(OC)c1`, the IC50 entry is given as “Not Active”.

A further data set has as its system Plasmodium falciparum. Kind of data set: In vitro antimalarial activity against chloroquine-sensitive Plasmodium falciparum D6 (CDC/Sierra Leone I). It is filed as functional, organism-based. The procedure, abridged:
as §1
Consider `COc1ccc(/C=C/C(=O)c2ccc(F)cc2F)c(OC)c1`, for which the IC50 was 19.1 µM.
Still for that read-out and setting: to `COc1cccc(OC)c1C(=O)/C=C\c1ccc(Cl)cc1` belongs 1.24 µM; to `COc1ccc(C(=O)CCc2ccc(F)c(F)c2)c(OC)c1`, over 16 µM.
Same read-out and setting: the same measure for `O=C(/C=C\c1ccnc2ccccc12)c1ccc(Cl)c(Cl)c1`: 1.69 µM.
Molecule `O=C(/C=C/c1cc2ccccc2nc1Cl)c1cccnc1` registered an IC50 of 2.53 µM.
For `COc1ccc(/C=C(\C)C(=O)c2ccc(Cl)cc2Cl)c(OC)c1`, the half-maximal inhibitory concentration (IC50) is over 14 µM.
On the same count and under the same terms, to `COc1ccc(OC)c(C(=O)/C=C\c2ccc(Cl)cc2Cl)c1` belongs 0.92 µM; to `COc1ccc(C(=O)/C=C/c2cc3ccccc3nc2Cl)cc1OC`, 0.72 µM.
Same read-out and setting: the same measure for `COc1ccc(/C=C/C(=O)c2ccc(Cl)cc2Cl)c(OC)c1`: 3.4 µM; for `O=C(/C=C\c1ccnc2ccccc12)c1cc(Cl)ccc1Cl`: 0.19 µM.
The molecule `COc1ccc(C(=O)/C=C\c2ccc(Cl)cc2Cl)c(OC)c1OC` yielded an IC50 of 0.43 µM.
Still for that read-out and setting: the same measure for `COc1ccc(C(=O)/C=C/c2cccc(Cl)c2Cl)c(OC)c1`: 1.29 µM; for `O=C(/C=C/c1ccc(Cl)cc1Cl)c1ccc(-n2ccnc2)cc1`: 0.9 µM; for `COc1ccc(C(=O)/C(C)=C/c2ccc(Cl)cc2Cl)c(OC)c1`: 6.26 µM.
`COc1ccc(C(=O)CCc2ccc(Cl)cc2Cl)c(OC)c1` returned an IC50 of over 15 µM.
`COc1ccc(C(=O)/C=C/c2ccc(F)cc2F)c(OC)c1` came in with an IC50 of 1.95 µM.
On the same count and under the same terms, the same measure for `O=C(/C=C/c1cc2ccccc2nc1Cl)c1ccc(F)cc1F`: 0.98 µM; for `COc1ccc(C(=O)/C=C/c2cccc(Cl)c2Cl)cc1OC`: 1.96 µM.
Same read-out and setting: the same measure for `COc1ccc(OC)c(C(=O)/C=C/c2cccc(Cl)c2Cl)c1`: 1.1 µM; for `COc1ccc(C(=O)/C=C/c2ccc(C(F)(F)F)cc2)c(OC)c1`: 0.68 µM; for `COc1ccc(C(=O)/C=C/c2ccc(F)c(F)c2)c(OC)c1`: 2.1 µM.
With `COc1ccc(C(=O)/C=C/c2ccc(Cl)cc2Cl)c(OC)c1`, the half-inhibitory concentration (IC50) stood at 0.77 µM.
Turning to `COc1ccc(C(=O)/C=C/c2cc3ccccc3nc2Cl)c(OC)c1`, the IC50 stood at 1.29 µM.

For another data set, the system named is Plasmodium falciparum. Kind of data set: In vitro antimalarial activity against chloroquine-resistant Plasmodium falciparum CDC/Indochina III W2. The data set is classed as functional, organism-based. The procedure, abridged: as §1
As for `COc1ccc(/C=C/C(=O)c2ccc(F)cc2F)c(OC)c1`, the IC50 stood at 11.1 µM.
`COc1cccc(OC)c1C(=O)/C=C\c1ccc(Cl)cc1` gave an IC50 of 0.77 µM.
In turn, `COc1ccc(C(=O)CCc2ccc(F)c(F)c2)c(OC)c1` gave a half-inhibitory concentration (IC50) of over 16 µM.
On the same count and under the same terms, to `O=C(/C=C\c1ccnc2ccccc12)c1ccc(Cl)c(Cl)c1` belongs 0.8 µM; to `O=C(/C=C/c1cc2ccccc2nc1Cl)c1cccnc1`, 0.71 µM; to `COc1ccc(/C=C(\C)C(=O)c2ccc(Cl)cc2Cl)c(OC)c1`, over 14 µM.
The molecule `COc1ccc(OC)c(C(=O)/C=C\c2ccc(Cl)cc2Cl)c1` yielded an IC50 of 0.75 µM.
The same measure, in the same setting: the same measure for `COc1ccc(C(=O)/C=C/c2cc3ccccc3nc2Cl)cc1OC`: 0.51 µM; for `COc1ccc(/C=C/C(=O)c2ccc(Cl)cc2Cl)c(OC)c1`: 3.8 µM; for `O=C(/C=C\c1ccnc2ccccc12)c1cc(Cl)ccc1Cl`: 0.23 µM.
Consider `COc1ccc(C(=O)/C=C\c2ccc(Cl)cc2Cl)c(OC)c1OC`, for which the IC50 was found to be 0.36 µM.
The molecule `COc1ccc(C(=O)/C=C/c2cccc(Cl)c2Cl)c(OC)c1` came in with an IC50 of 1.38 µM.
In turn, `O=C(/C=C/c1ccc(Cl)cc1Cl)c1ccc(-n2ccnc2)cc1` yielded an IC50 of 1.18 µM.
On the same count and under the same terms, the same measure for `COc1ccc(C(=O)/C(C)=C/c2ccc(Cl)cc2Cl)c(OC)c1`: 2.46 µM.
Still for that read-out and setting: to `COc1ccc(C(=O)CCc2ccc(Cl)cc2Cl)c(OC)c1` belongs over 15 µM; to `COc1ccc(C(=O)/C=C/c2ccc(F)cc2F)c(OC)c1`, 1.9 µM; to `O=C(/C=C/c1cc2ccccc2nc1Cl)c1ccc(F)cc1F`, 1 µM.
`COc1ccc(C(=O)/C=C/c2cccc(Cl)c2Cl)cc1OC` displayed an IC50 of 1.14 µM.
As for `COc1ccc(OC)c(C(=O)/C=C/c2cccc(Cl)c2Cl)c1`, the IC50 was 0.92 µM.
For the molecule `COc1ccc(C(=O)/C=C/c2ccc(C(F)(F)F)cc2)c(OC)c1`, the IC50 worked out at 0.75 µM.
For the molecule `COc1ccc(C(=O)/C=C/c2ccc(F)c(F)c2)c(OC)c1`, half-maximal inhibition (IC50) was put at 2.09 µM.
On the same count and under the same terms, to `COc1ccc(C(=O)/C=C/c2ccc(Cl)cc2Cl)c(OC)c1` belongs 0.9 µM.
In turn, `COc1ccc(C(=O)/C=C/c2cc3ccccc3nc2Cl)c(OC)c1` registered an IC50 of 1 µM.

Tested on in the next data set: not listed separately
Kind of data set: Compound was evaluated for the pKa value in water at 20 degrees Centigrade. The data set is classed as physicochemical.
In general, pKa refers to the negative logarithm of the acid dissociation constant. A lower pKa goes with a stronger acid or weaker base. `c1ccc2cnccc2c1` [ISOQUINOLINE] displayed a pKa of 5.4.
